Assay results from ChEMBL document CHEMBL3526055, “Human metabolism of lapatinib, a dual kinase inhibitor: implications for hepatotoxicity” (Drug Metab Dispos, 2012).
Blank lines part the entries; values can stand above or below the molecule they belong to.

Legend:
Assay type in all cases: ADME, organism-based
[1] = test system: Plasma; test: Drug level in healthy human plasma treated with [14C]lapatinib at 250 mg, po administered as single dose by LC-MS/MS method; settings: in vivo
Summary of the method: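 Healthy volunteers (n=6) received a single 250 mg oral aqueous suspension of unlabeled plus [14C]-drug (89.1 μCi), fasted 10 h predose to ~4 h postdose. Samples were collected for 168 h. Plasma was extracted from 25 µl by protein precipitation with an isotope-labeled internal standard and quantified by validated LC/MS/MS over 5 to 5000 ng/ml. Medians were reported.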

[2] = Drug level in healthy human feces treated with [14C]lapatinib at 250 mg, po administered as single dose by LC-MS/MS method; settings: in vivo
[3] = test system: Plasma; test: Drug metabolism in healthy human plasma assessed as N-(3-chloro-4-(3-fluorobenzyloxy)phenyl)-6-(5-((hydroxy(2-(methylsulfonyl)ethyl)amino)methyl)furan-2-yl)quinazolin-4-amine formation at 250 mg, po administered as single dose by LC-MS/MS method; settings: in vivo
Summary of the method: (§1)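 Pooled plasma from subjects given a single 250 mg oral [14C] suspension was extracted (>90% recovery) and run on a C18 HPLC column at 45 °C. Positive-ion ESI single-quadrupole LC/MS used full scan m/z 100 to 900, with UV at 277 nm. Faeces were extracted with ethanol:acetonitrile:sample (3:3:1) for radio-HPLC profiling with off-line LSC fractions and nanoelectrospray MS.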

[4] = test system: Plasma; test: Drug metabolism in healthy human plasma assessed as (E)-5-(4-(3-chloro-4-(3-fluorobenzyloxy)phenylamino)quinazolin-6-yl)furan-2-carbaldehyde oxime formation at 250 mg, po administered as single dose by LC-MS/MS method; settings: in vivo; summary of the method: as §1
[5] = test system: Plasma; test: Drug metabolism in healthy human plasma assessed as (Z)-5-(4-(3-chloro-4-(3-fluorobenzyloxy)phenylamino)quinazolin-6-yl)furan-2-carbaldehyde oxime formation at 250 mg, po administered as single dose by LC-MS/MS method; settings: in vivo; summary of the method: as §1
[6] = test system: Plasma; test: Drug metabolism in healthy human plasma assessed as 5-(4-(3-chloro-4-(3-fluorobenzyloxy)phenylamino)quinazolin-6-yl)furan-2-carbaldehyde formation at 250 mg, po administered as single dose by LC-MS/MS method; settings: in vivo; summary of the method: as §1
[7] = test system: Plasma; test: Drug metabolism in healthy human plasma assessed as 5-(4-(3-chloro-4-(3-fluorobenzyloxy)phenylamino)quinazolin-6-yl)furan-2-carboxylic acid formation at 250 mg, po administered as single dose by LC-MS/MS method; settings: in vivo; summary of the method: as §1
[8] = Drug level in healthy human feces at 250 mg, po administered as single dose by LC-MS/MS method; settings: read-out: Drug uptake
[9] = Drug metabolism in healthy human feces assessed as 6-(5-(aminomethyl)furan-2-yl)-N-(3-chloro-4-(3-fluorobenzyloxy)phenyl)quinazolin-4-amine formation at 250 mg, po administered as single dose by LC-MS/MS method; settings: in vivo; summary of the method: as §1
[10] = Drug recovery in healthy human urine at 250 mg, po administered as single dose after 0 to 144 hrs; settings: read-out: Drug recovery
Summary of the method: (§2)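 Six healthy subjects (3 male, 3 female) received a single 250 mg oral [14C] suspension. Urine was collected in intervals and faeces were collected up to 168 h postdose. Faeces were homogenized as a water slurry and triplicate ~0.2 g aliquots combusted. Urine and plasma were counted directly by LSC with quench and background correction. Results are reported as median % of dose.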

[11] = Drug recovery in healthy human urine at 250 mg, po administered as single dose after 0 to 168 hrs; settings: read-out: Drug recovery; summary of the method: as §2
[12] = test system: Homo sapiens; test: Total drug recovery in healthy human at 250 mg, po administered as single dose after 0 to 168 hrs; settings: in vivo; summary of the method: as §2
[13] = test system: Plasma; test: Drug recovery in healthy human plasma at 250 mg, po administered as single dose; settings: in vivo
[14] = test system: Plasma; test: Drug metabolism in healthy human plasma assessed as 2-chloro-4-(6-(5-((2-(methylsulfonyl)ethylamino)methyl)furan-2-yl)quinazolin-4-ylamino)phenol formation at 250 mg, po administered as single dose by LC-MS/MS method; settings: in vivo; summary of the method: as §1
[15] = test system: Plasma; test: Drug metabolism in healthy human plasma assessed as 4-(3-chloro-4-hydroxyphenylamino)-6-(5-((2-(methylsulfonyl)ethylamino)methyl)furan-2-yl)quinazolin-2-ol formation at 250 mg, po administered as single dose by LC-MS/MS method; settings: in vivo; summary of the method: as §1
[16] = test system: Plasma; test: Drug metabolism in healthy human plasma assessed as N-((5-(4-(3-chloro-4-(3-fluorobenzyloxy)phenylamino)quinazolin-6-yl)furan-2-yl)methylene)-2-(methylsulfonyl)ethanamine oxide formation at 250 mg, po administered as single dose by LC-MS/MS method; settings: in vivo; summary of the method: as §1
[17] = test system: Plasma; test: Drug metabolism in healthy human plasma assessed as 1-(5-(4-(3-chloro-4-(3-fluorobenzyloxy)phenylamino)quinazolin-6-yl)furan-2-yl)-N-(2-(methylsulfonyl)ethylidene)methanamine oxide formation at 250 mg, po administered as single dose by LC-MS/MS method; settings: in vivo; summary of the method: as §1
[18] = Drug recovery in healthy human urine at 250 mg, po administered as single dose; settings: read-out: Drug recovery; summary of the method: as §2
[19] = Total drug recovery in healthy human at 250 mg, po administered as single dose; settings: in vivo, read-out: Drug recovery; summary of the method: as §2
[20] = Drug recovery in healthy male human urine at 250 mg, po administered as single dose; settings: read-out: Drug recovery; summary of the method: as §2
[21] = Drug recovery in healthy male human feces at 250 mg, po administered as single dose; settings: read-out: Drug recovery; summary of the method: as §2
[22] = Total drug recovery in healthy male human at 250 mg, po administered as single dose; settings: in vivo, read-out: Drug recovery; summary of the method: as §2
[23] = Drug recovery in healthy female human urine at 250 mg, po administered as single dose; settings: read-out: Drug recovery; summary of the method: as §2
[24] = Drug recovery in healthy female human feces at 250 mg, po administered as single dose; settings: read-out: Drug recovery; summary of the method: as §2
[25] = Total drug recovery in healthy female human at 250 mg, po administered as single dose; settings: in vivo, read-out: Drug recovery; summary of the method: as §2
[26] = Drug recovery in healthy human feces at 250 mg, po administered as single dose after 0 to 24 hrs; settings: read-out: Drug recovery; summary of the method: as §2
[27] = Drug recovery in healthy human feces at 250 mg, po administered as single dose after 0 to 48 hrs; settings: read-out: Drug recovery; summary of the method: as §2
[28] = Drug recovery in healthy human feces at 250 mg, po administered as single dose after 0 to 72 hrs; settings: read-out: Drug recovery; summary of the method: as §2
[29] = Drug recovery in healthy human feces at 250 mg, po administered as single dose after 0 to 96 hrs; settings: read-out: Drug recovery; summary of the method: as §2
[30] = Drug recovery in healthy human feces at 250 mg, po administered as single dose after 0 to 120 hrs; settings: read-out: Drug recovery; summary of the method: as §2
[31] = Drug recovery in healthy human feces at 250 mg, po administered as single dose after 0 to 144 hrs; settings: read-out: Drug recovery; summary of the method: as §2
[32] = Drug recovery in healthy human feces at 250 mg, po administered as single dose after 0 to 168 hrs; settings: read-out: Drug recovery; summary of the method: as §2
[33] = Drug recovery in healthy human urine at 250 mg, po administered as single dose after 0 to 24 hrs; settings: read-out: Drug recovery; summary of the method: as §2
[34] = Drug recovery in healthy human urine at 250 mg, po administered as single dose after 0 to 48 hrs; settings: read-out: Drug recovery; summary of the method: as §2
[35] = Drug recovery in healthy human urine at 250 mg, po administered as single dose after 0 to 72 hrs; settings: read-out: Drug recovery; summary of the method: as §2
[36] = Drug recovery in healthy human urine at 250 mg, po administered as single dose after 0 to 96 hrs; settings: read-out: Drug recovery; summary of the method: as §2
[37] = Drug recovery in healthy human urine at 250 mg, po administered as single dose after 0 to 120 hrs; settings: read-out: Drug recovery; summary of the method: as §2

Compound: CS(=O)(=O)C/C=[N+](/[O-])Cc1ccc(-c2ccc3ncnc(Nc4ccc(OCc5cccc(F)c5)c(Cl)c4)c3c2)o1
- Drug metabolism [1]: metabolite_detected

Compound: CS(=O)(=O)CCN(O)Cc1ccc(-c2ccc3ncnc(Nc4ccc(OCc5cccc(F)c5)c(Cl)c4)c3c2)o1
- Drug metabolism [1]: metabolite_detected

Compound: Oc1ccc(-c2ccc3ncnc(Nc4ccc(OCc5cccc(F)c5)c(Cl)c4)c3c2)nc1
- Drug uptake [2]: 6.3%

Compound: CS(=O)(=O)CCNCc1ccc(-c2ccc3nc(O)nc(Nc4ccc(O)c(Cl)c4)c3c2)o1
- Drug uptake [2]: 3.3%

Compound: CS(=O)(=O)CC/[N+]([O-])=C/c1ccc(-c2ccc3ncnc(Nc4ccc(OCc5cccc(F)c5)c(Cl)c4)c3c2)o1
- Drug metabolism [1]: metabolite_detected

Compound: CS(=O)(=O)CCNCc1ccc(-c2ccc3ncn[14c](Nc4ccc(OCc5cccc(F)c5)c(Cl)c4)c3c2)o1.Cc1ccc(S(=O)(=O)O)cc1.O
- Drug metabolism [3]: metabolite_detected
- Drug metabolism [4]: metabolite_detected
- Drug metabolism [5]: metabolite_detected
- Drug metabolism [6]: metabolite_detected
- Drug metabolism [7]: metabolite_detected
- dose excreted [8]: 27%
- Drug metabolism [9]: metabolite_detected
- dose excreted [10]: 1.16%
- dose excreted [11]: 1.16%
- Drug recovery [12]: 93.1%
- Drug recovery [13]: > 90%
- Drug metabolism [14]: metabolite_not_detected
- Drug metabolism [15]: metabolite_not_detected
- Drug metabolism [16]: metabolite_detected
- Drug metabolism [17]: metabolite_detected
- dose excreted [18]: 1.15%
- dose excreted [19]: 93%
- dose excreted [20]: 1%
- dose excreted [21]: 93.6%
- dose excreted [22]: 94.6%
- dose excreted [23]: 1.3%
- dose excreted [24]: 89.9%
- dose excreted [25]: 91.5%
- dose excreted [26]: 10.5%
- dose excreted [27]: 45.3%
- dose excreted [28]: 74.9%
- dose excreted [29]: 78.4%
- dose excreted [30]: 90.8%
- dose excreted [31]: 91.4%
- dose excreted [32]: 91.8%
- dose excreted [33]: 1.01%
- dose excreted [34]: 1.16%
- dose excreted [35]: 1.16%
- dose excreted [36]: 1.16%
- dose excreted [37]: 1.16%

Compound: CS(=O)(=O)CC[n+]1cc([O-])ccc1-c1ccc2ncnc(Nc3ccc(OCc4cccc(F)c4)c(Cl)c3)c2c1
- Drug metabolism [2]: metabolite_detected

Compound: CS(=O)(=O)CCNCc1ccc(-c2ccc3ncnc(Nc4ccc(O)c(Cl)c4)c3c2)o1
- Drug uptake [2]: 3.9%

The next lines start with the values.

- Drug metabolism [1]: metabolite_detected
Compound: O/N=C/c1ccc(-c2ccc3ncnc(Nc4ccc(OCc5cccc(F)c5)c(Cl)c4)c3c2)o1

- Drug metabolism [1]: metabolite_detected
- Drug uptake [2]: 14%
Compound: O=C(O)c1ccc(-c2ccc3ncnc(Nc4ccc(OCc5cccc(F)c5)c(Cl)c4)c3c2)o1

- Drug metabolism [1]: metabolite_detected
Compound: O=Cc1ccc(-c2ccc3ncnc(Nc4ccc(OCc5cccc(F)c5)c(Cl)c4)c3c2)o1

- Drug metabolism [2]: metabolite_detected
Compound: NCc1ccc(-c2ccc3ncnc(Nc4ccc(OCc5cccc(F)c5)c(Cl)c4)c3c2)o1

- Drug metabolism [1]: metabolite_detected
Compound: O/N=C\c1ccc(-c2ccc3ncnc(Nc4ccc(OCc5cccc(F)c5)c(Cl)c4)c3c2)o1
